Active and inactive are the calls of the source. The rule behind the calls is not given here.
How the values were obtained:
Type in all cases: functional
[1] = test system: Radical scavenging activity; assay: Antioxidant activity assessed as DPPH radical scavenging activity
Outline: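 DPPH (250 μM in MeOH) added to methanolic compound solutions, seven serial […] dilutions giving a final range of 100 to 1.6 μg mL⁻¹. Quercetin and Trolox served as positive controls. Triplicate assays. SC₅₀ is the concentration (μg mL⁻¹) scavenging 50% of DPPH radicals, reported as mean (%RSD).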

[2] = test system: Staphylococcus aureus; assay: Antimicrobial activity against Staphylococcus aureus ATCC 14458 by broth microdilution method
Outline: (§1)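 Broth microdilution in 96-well plates; compounds tested from 10 to 1000 μg/mL. MIC is the lowest concentration giving complete inhibition of the strain. Positive controls were bacitracine (0.2 UI mL⁻¹) and ketoconazole (100.0 μg mL⁻¹). Negative control was DMSO–sterile water (5:95, v/v). Run in duplicate per microorganism and repeated three times.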

[3] = test system: Candida tropicalis; assay: Antimicrobial activity against Candida tropicalis ATCC 157 by broth microdilution method; outline: as §1
[4] = test system: Pseudomonas aeruginosa; assay: Antimicrobial activity against Pseudomonas aeruginosa ATCC 15442 by broth microdilution method; outline: as §1
[5] = test system: Escherichia coli; assay: Antimicrobial activity against Escherichia coli ATCC 10799 by broth microdilution method; outline: as §1
[6] = test system: Candida dubliniensis; assay: Antimicrobial activity against Candida dubliniensis ATCC 778157 by broth microdilution method; outline: as §1
[7] = test system: Nakaseomyces glabratus; assay: Antimicrobial activity against Candida glabrata ATCC 30070 by broth microdilution method; outline: as §1
[8] = test system: Staphylococcus epidermidis; assay: Antimicrobial activity against Staphylococcus epidermidis ATCC 12228 by broth microdilution method; outline: as §1

`Cc1c(C)c2c(c(C)c1O)CCC(C)(C(=O)O)O2` (stereo unspecified) was tested, and the SC50 [1] was 2.2 µg/mL.
Work on `O=c1c(O)c(-c2ccc(O)c(O)c2)oc2cc(O)cc(O)c12` yielded an SC50 [1] of 13 µg/mL.
In the case of `C[C@H]([C@H](C)Cc1ccc2c(c1)OCO2)[C@H](O)c1ccc2c(c1)OCO2` (relative stereo) [MAGNOVATIN A], the MIC [2] is reported as greater than 100 µg/mL, the Activity [1] is reported as “inactive” and the MIC [3] is reported as greater than 100 µg/mL. The MIC [4] was greater than 100 µg/mL, the MIC [5] was greater than 100 µg/mL and the MIC [6] was greater than 100 µg/mL. The MIC [7] was greater than 100 µg/mL and the MIC [8] was greater than 100 µg/mL.
With `C/C=C/c1cc(OC)c2c(c1)[C@@H](C)[C@H](c1ccc(OC)c(OC)c1)O2` [ACUMINATIN] the MIC [2] was greater than 100 µg/mL, the Activity [1] was “inactive” and the MIC [3] was greater than 100 µg/mL. The MIC [4] was greater than 100 µg/mL, the MIC [5] was greater than 100 µg/mL and the MIC [6] was greater than 100 µg/mL. For the same molecule, the MIC [7] was greater than 100 µg/mL and the MIC [8] was greater than 100 µg/mL.
Molecule `C/C=C/c1cc(OC)c2c(c1)[C@@H](C)[C@H](c1ccc(O)c(OC)c1)O2` [LICARINE A] has an MIC [2] greater than 100 µg/mL, an SC50 [1] of 56.1 µg/mL and an MIC [3] greater than 100 µg/mL. It also gave an MIC [4] greater than 100 µg/mL, an MIC [5] greater than 100 µg/mL and an MIC [6] greater than 100 µg/mL. The MIC [7] was greater than 100 µg/mL and the MIC [8] was greater than 100 µg/mL.
